Experimental data reported in PMC6120730 (ACS Omega, 2018).
Values after ≈ are worked out from the molar mass of the structure shown. Read-outs that look alike come from different tables or passages of the source.

Legend:
[1] = mouse, oral, 10 mg/kg, plasma concentrations; cited from earlier work
[2] = human liver microsomes; previously reported; cited from earlier work
[3] = previously reported; cited from earlier work
[4] = mouse liver microsomes, previously reported, cited from earlier work; for predicted Eh (M): predicted hepatic extraction ratio
[5] = pH 7.4; previously reported; cited from earlier work
[6] = In vitro metabolism in human liver microsomes; format: in vitro ADME; details: for microsomal CLint: human, liver microsomes; for predicted Eh (H): predicted hepatic extraction ratio, human liver microsomes
How it was run: (§1)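 Liver microsomes at 0.4 or 0.5 mg/mL protein were incubated at 37 °C with 0.5 or 1 μM test compound. Remaining compound in the supernatant was quantified by LC–MS at time points over 0–60 min. In vitro CLint and predicted hepatic extraction ratio were calculated from the depletion data.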

[7] = In vitro metabolism in mouse liver microsomes; format: in vitro ADME; details: for predicted Eh (M): predicted hepatic extraction ratio, mouse liver microsomes
How it was run: as §1

[8] = test system: P. falciparum 3D7 parasites; test: P. falciparum 3D7 growth assay; format: cell-based; details: Pf3D7 EC50 relative to 1
[9] = Kinetic aqueous solubility by nephelometry, pH 6.5; format: physicochemical; details: phosphate buffer, pH 6.5, aqueous buffer, kinetic from dmso stock
How it was run: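 Test compound in DMSO was spiked into pH 6.5 phosphate buffer (final DMSO 1 v/v %) and incubated 30 min at room temperature. A solubility range was assigned by nephelometry.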

[10] = Mouse pharmacokinetics after oral administration; format: in vivo
How it was run: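 Both arms used a single oral gavage dose. Plasma arm: male Swiss outbred mice, 20 mg/kg as a suspension in 0.5% CMC, 0.5% benzyl alcohol and 0.4% Tween 80. Plasma was sampled over 24 h and measured by LC–MS. Blood arm: 10 mg/kg in 0.1% methylcellulose. Serial blood was taken 0.5–24 h, lysed with water and analysed by LC–MS/MS. Parameters came from noncompartmental analysis.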

[11] = test system: P. falciparum Pf3D7^0087/N9; test: SCID mouse model of P. falciparum infection; format: in vivo
How it was run: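 NOD-scid IL2Rγnull mice (23–36 g) engrafted with human erythrocytes were infected iv with 20 × 10^6 Pf3D7^0087/N9 parasites. Test compound in 1% methylcellulose was given by oral gavage once daily for 4 days from day 3 (10–60 mg/kg), with actual doses verified by measuring the formulations. Parasitemia was measured by FACS and blood drug by LC–MS–MS. ED90 was set on day 7.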

[12] = male, Swiss outbred, plasma, 20 mg/kg

| microsomal CLint [6] | microsomal CLint ([7]; mouse, liver microsomes) | predicted Eh (H) [6] | predicted Eh (M) [7] | solubility kinetic at 30 min [9] | Structure (SMILES) | further results |
| --- | --- | --- | --- | --- | --- | --- |
|  |  |  |  |  | Cc1cc(Nc2ccc(S(F)(F)(F)(F)F)cc2)n2nc(C(C)(F)F)nc2n1 [Compound 1] | AUCinf [1]: 23 µM·h; CLint (H) [2]: 4.3 μL/min/mg protein; kinetic solubility pH 6.5 [3]: 12.5–25 μg/mL; CLint (M) [4]: 2.8 μL/min/mg protein; predicted Eh (M) [4]: <0.2/<0.2 |
|  |  |  |  |  | Cc1cc(Nc2ccc(C(F)(F)F)nc2)n2nc(C(C)(F)F)nc2n1 [Compound 2] | log DpH7.4 [5]: 2.5; CLint (H) [2]: 2.2 μL/min/mg protein; kinetic solubility pH 6.5 [3]: >100 μg/mL; CLint (M) [4]: < 7 μL/min/mg protein; predicted Eh (M) [4]: < 0.01 |
| 6.2 µL/min/mg | 28 µL/min/mg |  |  |  | Cc1nc(Nc2ccc(C)c(Cl)c2)c2c(C)noc2n1 [Compound 3] | CLint (M) ([7]; mouse, liver microsomes): rapidly metabolized |
| 36 µL/min/mg | 183 µL/min/mg | 0.59 | 0.89 | 1.6 to 3.1 µg/mL (≈ 4.87 to 9.43 µM) | Cc1nc(NC2CCc3ccc(Cl)cc3C2)c2c(C)noc2n1 (centres unmarked) [Compound 9, N-(7-Chloro-1,2,3,4-tetrahydronaphthalen-2-yl)-3,6-dimethylisoxazolo[5,4-d]pyrimidin-4-amine] | fold less potent than 1 on P. falciparum parasites [8]: 2–4 fold |
| 23 µL/min/mg | 179 µL/min/mg | 0.47 | 0.89 | 1.6 to 3.1 µg/mL (≈ 4.87 to 9.43 µM) | Cc1nc(NC2CCc3cc(Cl)ccc3C2)c2c(C)noc2n1 (centres unmarked) [Compound 10, N-(6-Chloro-1,2,3,4-tetrahydronaphthalen-2-yl)-3,6-dimethylisoxazolo[5,4-d]pyrimidin-4-amine] |  |
| 32 µL/min/mg | 233 µL/min/mg | 0.56 | 0.91 | < 1.6 µg/mL | Cc1nc(NC2CCc3ccc(Br)cc3C2)c2c(C)noc2n1 (centres unmarked) [Compound 11, N-(7-Bromo-1,2,3,4-tetrahydronaphthalen-2-yl)-3,6-dimethylisoxazolo[5,4-d]pyrimidin-4-amine] | fold less potent than 1 on P. falciparum parasites [8]: 2–4 fold |
| 19 µL/min/mg | 138 µL/min/mg | 0.42 | 0.86 | < 1.6 µg/mL | Cc1nc(NC2CCc3cc(Br)ccc3C2)c2c(C)noc2n1 (centres unmarked) [Compound 12, N-(6-Bromo-1,2,3,4-tetrahydronaphthalen-2-yl)-3,6-dimethylisoxazolo[5,4-d]pyrimidin-4-amine] |  |
| 17 µL/min/mg | 143 µL/min/mg | 0.39 | 0.86 | 3.1 to 6.3 µg/mL (≈ 9.8 to 19.9 µM) | Cc1nc(NC2Cc3cc(F)c(F)cc3C2)c2c(C)noc2n1 [Compound 13, N-(5,6-Difluoro-2,3-dihydro-1H-inden-2-yl)-3,6-dimethylisoxazolo[5,4-d]pyrimidin-4-amine] | AUC(0-inf) [10, 12]: 4.2 µM·h; Cmax [10, 12]: 2100 nM; Tmax [10, 12]: 60 min |
| 20 µL/min/mg | 38 µL/min/mg | 0.44 | 0.63 | 6.3 to 12.5 µg/mL (≈ 17.2 to 34.1 µM) | Cc1nc(Nc2ccc(S(F)(F)(F)(F)F)cc2)c2c(C)noc2n1 [Compound 14, 3,6-Dimethyl-N-(4-(pentafluoro-l6-sulfanyl)phenyl)isoxazolo[5,4-d]pyrimidin-4-amine] | fold less potent than 1 on P. falciparum parasites [8]: 2–4 fold; ED90 (90% reduction in parasitemia) ([11]; SCID mice, oral QD for 4 days, data collected 24 h after the last dose): ~63 mg/kg; ED90 fold higher than that for 1 ([11]; same SCID model, once daily (QD) dosing, comparison with 1 from ref 26): ≥ 8 fold; AUC(0-inf) ([10]; whole blood, 10 mg/kg): 3.8 µM·h; Cmax ([10]; whole blood, 10 mg/kg): 1300 nM; Tmax ([10]; whole blood, 10 mg/kg): 45 min |
| 24 µL/min/mg | 28 µL/min/mg | 0.48 | 0.55 | 6.3 to 12.5 µg/mL (≈ 20.4 to 40.5 µM) | Cc1nc(Nc2ccc(C(F)(F)F)cc2)c2c(C)noc2n1 [Compound 15, 3,6-Dimethyl-N-(4-(trifluoromethyl)phenyl)isoxazolo[5,4-d]pyrimidin-4-amine] |  |
| 8 µL/min/mg | 13 µL/min/mg | 0.25 | 0.36 | 25 to 50 µg/mL (≈ 80.8 to 162 µM) | Cc1nc(Nc2ccc(C(F)(F)F)nc2)c2c(C)noc2n1 [Compound 16, 3,6-Dimethyl-N-(6-(trifluoromethyl)pyridin-3-yl)isoxazolo[5,4-d]pyrimidin-4-amine] |  |
| 26 µL/min/mg | 328 µL/min/mg | 0.5 | 0.93 | 1.6 to 3.1 µg/mL (≈ 4.32 to 8.37 µM) | Cc1nc(NC2Cc3cc(F)c(F)cc3C2)c2c(C(F)(F)F)noc2n1 [Compound 30, N-(5,6-Difluoro-2,3-dihydro-1H-inden-2-yl)-6-methyl-3-(Trifluoromethyl)isoxazolo[5,4-d]pyrimidin-4-amine] |  |
| 13 µL/min/mg | 76 µL/min/mg | 0.33 | 0.77 | 1.6 to 3.1 µg/mL (≈ 4.42 to 8.56 µM) | Cc1nc(Nc2ccc(C(F)(F)F)cc2)c2c(C(F)(F)F)noc2n1 [Compound 31, 6-Methyl-3-(trifluoromethyl)-N-(4-(trifluoromethyl)phenyl)isoxazolo[5,4-d]pyrimidin-4-amine] |  |
| 13 µL/min/mg | 73 µL/min/mg | 0.34 | 0.76 | < 1.6 µg/mL | Cc1nc(Nc2ccc(S(F)(F)(F)(F)F)cc2)c2c(C(F)(F)F)noc2n1 [Compound 32, 6-Methyl-N-(4-(pentafluoro-l6-sulfanyl)phenyl)-3-(trifluoromethyl)isoxazolo[5,4-d]pyrimidin-4-amine] |  |
| 18 µL/min/mg | 36 µL/min/mg | 0.41 | 0.61 | 1.6 to 3.1 µg/mL (≈ 4.42 to 8.56 µM) | Cc1noc2nc(C(F)(F)F)nc(Nc3ccc(C(F)(F)F)cc3)c12 [Compound 35, 3-Methyl-6-(trifluoromethyl)-N-(4-(trifluoromethyl)phenyl)isoxazolo[5,4-d]pyrimidin-4-amine] |  |
| 10 µL/min/mg | 26 µL/min/mg | 0.28 | 0.53 | 1.6 to 3.1 µg/mL (≈ 3.81 to 7.38 µM) | Cc1noc2nc(C(F)(F)F)nc(Nc3ccc(S(F)(F)(F)(F)F)cc3)c12 [Compound 36, 3-Methyl-N-(4-(pentafluoro-l6-sulfanyl)phenyl)-6-(trifluoromethyl)isoxazolo[5,4-d]pyrimidin-4-amine] |  |
